We go through nine compounds from ChEMBL document CHEMBL1134338, “cis-Unsaturated analogues of 3,8,13,18,23-pentaazapentacosane (BE-4-4-4-4): synthesis and growth inhibitory effects on human prostate cancer cell lines” (2001).

Bounds are passed on as bounds.

Common to all, as to format: functional
One assay has as its system LNCaP. In words: Inhibition of cell growth was determined in LNCaP cell line of human prostate tumor using MTT assay, on day 6 after treatment. Conditions: 144 h, read-out: ID50 (the source's name). Put shortly: (§1)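 Cells in Eagle's MEM with 10% fetal calf serum and nonessential amino acids were seeded at 500 cells/well and incubated overnight at 37 °C in humidified 95% air/5% CO2. Drug dilutions were then added, each concentration in quadruplicate, with buffer-only control columns, for 6 days. MTT (25 µL of 5 mg/mL) was added for 4 h at 37 °C.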

The next assay has as its system DuPro. In words: Inhibition of cell growth was determined in DUPRO cell line of human prostate tumor using MTT assay, on day 6 after treatment. To be noted: 144 h, read-out: ID50 (the source's name). In short, it runs like this:
as §1
Background: Formazan colour is commonly taken as a measure of viable cells.

The subject of a further assay is PC-3. In words: Inhibition of cell growth was determined in PC-3 cell line of human prostate tumor using MTT assay, on day 6 after treatment. To be noted: PC-3, 144 h, read-out: ID50 (the source's name). In short, it runs like this:
as §1

The next assay concerns DU-145. Nature of the assay: Inhibition of cell growth was determined in DU145 cell line of human prostate tumor using MTT assay, on day 6 after treatment. Conditions: DU-145, 144 h, read-out: ID50 (the source's name). In short, it runs like this:
as §1

As to `CCNC/C=C\CNCCCCNCCCCNCCCCNCC`, in the assay on LNCaP, the IC50 amounted to 140 nM.
With `CCNC/C=C\CNC/C=C\CNCCCCNC/C=C\CNCC`, the IC50 with LNCaP is 320 nM; in the assay with DuPro, greater than 31200 nM.
With `CCNC/C=C\CNCCCCNC/C=C\CNCCCCNCC`, the IC50 in the assay with PC-3 is greater than 31200 nM; in the assay on LNCaP it was 540 nM; in the assay with DU-145 it was 340 nM; in the assay with DuPro, greater than 31200 nM.
On to `CCNC/C=C\CNC/C=C\CNC/C=C\CNCCCCNCC`, for which the IC50 with PC-3 was greater than 31200 nM; in the assay on LNCaP it was 240 nM; in the assay on DuPro, greater than 31200 nM.
Take `CCNCCCCNC/C=C\CNC/C=C\CNCCCCNCC`: the IC50 is greater than 31200 nM with PC-3 and 150 nM with LNCaP.
For `CCNCCCCNC/C=C\CNCCCCNCCCCNCC`, the IC50 is greater than 31200 nM with PC-3, 90 nM in the assay with LNCaP and 80 nM with DU-145.
For `CCNC/C=C\CNC/C=C\CNC/C=C\CNC/C=C\CNCC`, the IC50 in the assay with PC-3 is 200 nM; with LNCaP, 550 nM.
Turning to `CCNC/C=C\CNC/C=C\CNCCCCNCCCCNCC`, the IC50 was greater than 31200 nM in the assay on PC-3 and 150 nM in the assay with LNCaP.
As to `CCNC/C=C\CNCCCCNCCCCNC/C=C\CNCC`, the IC50 was found to be 500 nM in the assay with PC-3, 300 nM with LNCaP and 250 nM in the assay with DuPro.
